The values that follow come from ChEMBL document CHEMBL1124849, “Synthesis, antitumor activity, and antiviral activity of 3-substituted 3-deazacytidines and 3-substituted 3-deazauridines” (J Med Chem, 1990).

One data set relates to L1210. Put plainly: In vitro inhibition of L1210 leukemia cell growth. The format is functional. Conditions: Mus musculus, read-out: ID50 (the source's name).
For a further data set, the system named is Enterovirus. Put plainly: The minimum inhibitory concentration (MIC) required to inhibit rhinovirus type 34 induced cytopathic effect (CPE) on WISH cells. The format is functional. The method in brief: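 WISH cells grown 18–24 h to monolayers. Serial 2-fold drug dilutions applied, then 320 CCID50 of rhinovirus type 34 added; sealed plates incubated 72 h at 33 °C. Cell, virus and toxicity controls included.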

Data set [1] in a line: The minimum cytotoxic concentration (MCC) reducing cell viability on WISH cells. The format is cell-based. Conditions: human. The method in brief:
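Uninfected WISH cell monolayers, grown 18–24 h, were given serial 2-fold drug dilutions (cells + medium + drug) and incubated at 33 °C for 72 h. Cells were examined microscopically.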

Data set [2] is described as follows: (§1) The antiviral index is defined as MCC/MIC. The format is functional.
In data set [3] the test system is Mus musculus. Kind of data set: Compound (100 mg/kg) was tested against intraperitoneally implanted P388 leukemia in mice. The format is functional. The method in brief:
(§2)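 CD2F1 mice, groups of six, inoculated ip with 10⁶ P388 leukemia cells; ip treatment started 24 h after inoculation, once daily for 5 days. Read-out is %T/C = (mean survival time of treated mice in days / mean survival time of controls) × 100, with ≥120 taken as moderate activity.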

For data set [4], the system named is Mus musculus. Kind of data set: Compound (200 mg/kg) was tested against intraperitoneally implanted P388 leukemia in mice. The format is functional. In a few lines: as §2
Data set [5] has as its system Mus musculus. Put plainly: Compound (400 mg/kg) was tested against intraperitoneally implanted P388 leukemia in mice. The format is functional. In a few lines: as §2
Data set [6] deals with Mus musculus. Kind of data set: Compound (50 mg/kg) was tested against intraperitoneally implanted P388 leukemia in mice. The format is functional. In a few lines: as §2
Data set [7] relates to Mus musculus. Put plainly: Compound (600 mg/kg) was tested against intraperitoneally implanted P388 leukemia in mice. The format is functional. The method in brief: as §2
The species named for data set [8] is Mus musculus. Put plainly: Mean weight change (day 5 wt minus day 1 wt) of the treated mice to the mean weight change of the control mice in grams. The format is functional. In a few lines: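 CD2F1 mice given 10⁶ P388 cells ip, then ip treatment once daily for 5 days starting at 24 h. Toxicity is the mean weight change (day 5 minus day 1) of treated mice minus that of control mice, in grams.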

Data set [9] can be described thus: as §1. The format is ADME. Conditions: read-out: Antiviral index. The method in brief:
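Rhinovirus type 34 on WISH cell monolayers grown 18–24 h. Serial 2-fold drug dilutions were added with 320 CCID50 of virus and incubated at 33 °C for 72 h. CPE was scored microscopically on a 0–4 scale. […] AI = MCC/MIC.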

Values after ≈ are worked out from the molar mass of the structure shown.

Consider `Nc1c(F)cn(C2O[C@H](CO)[C@@H](O)[C@H]2O)c(=O)c1F` (some centres not stated), for which the IC50 in the data set with L1210 was above 35.9 µM. In the data set on Enterovirus, this compound yielded an MIC of 28.3 µg/mL (≈ 102 µM). In [1], the MCC is 400 µg/mL. In data set [2], the Antiviral index is 14.1.

With `Nc1ccn(C2O[C@H](CO)[C@@H](O)[C@H]2O)c(=O)c1Cl` (some centres not stated), in the data set with L1210, the IC50 was above 36.1 µM. Moreover, the MIC with Enterovirus turned out to be 53.7 µg/mL (≈ 194 µM). This compound showed an MCC in data set [1] of 400 µg/mL. In data set [2], this compound registered an Antiviral index of 7.5.

`O=c1cc(O)ccn1[C@@H]1O[C@H](CO)[C@@H](O)[C@H]1O`: in data set [1], the MCC amounted to 400 µg/mL.

Consider `Nc1ccn(C2O[C@H](CO)[C@@H](O)[C@H]2O)c(=O)c1Br` (some centres not stated), for which the IC50 in the data set on L1210 is above 31.1 µM. Also, the MIC with Enterovirus was 173 µg/mL (≈ 540 µM). In addition, the MCC in [1] worked out at 800 µg/mL. The compound further displayed an Antiviral index in [2] of 4.6.

Compound `O=c1c(Cl)c(O)ccn1C1O[C@H](CO)[C@@H](O)[C@H]1O` (some centres not stated) yielded an MCC in data set [1] above 1000 µg/mL.

In turn, `Nc1cc(=O)n(C2O[C@H](CO)[C@@H](O)[C@H]2O)cc1F` (some centres not stated) gave an MCC in [1] of 800 µg/mL.

Turning to `Nc1ccn([C@@H]2O[C@H](CO)[C@@H](O)[C@H]2O)c(=O)c1`, in the data set on L1210, the IC50 came to 28.6 µM. Moreover, the MIC against Enterovirus came to 3.2 µg/mL (≈ 13.2 µM). Also, in [1], the MCC amounted to 400 µg/mL. Besides, in data set [2], the Antiviral index was 125.

`O=c1c(Br)c(O)ccn1C1O[C@H](CO)[C@@H](O)[C@H]1O` (some centres not stated) gave an MCC in data set [1] above 1000 µg/mL.

As for `Nc1ccn(C2O[C@H](CO)[C@@H](O)[C@H]2O)c(=O)c1[N+](=O)[O-]` (some centres not stated), the MCC in data set [1] is above 1000 µg/mL.

`O=c1c([N+](=O)[O-])c(O)ccn1C1O[C@H](CO)[C@@H](O)[C@H]1O` (some centres not stated) returned an MCC in data set [1] of 400 µg/mL.

In the case of `Nc1ccn(C2O[C@H](CO)[C@@H](O)[C@H]2O)c(=O)c1F` (some centres not stated), the IC50 in the data set with L1210 is 11.8 µM. Besides, the T/C with Mus musculus [3] is listed as 149; with Mus musculus [4] it was 158; with Mus musculus [5], 177; with Mus musculus [6], 133; in the data set on Mus musculus [7] it was 185. In the data set listed under Mus musculus [8], the Weight change is -3.4 (not active) [middle of 5 runs]. The same compound yielded an MIC in the data set with Enterovirus of 1.3 µg/mL (≈ 5 µM). The same compound had an MCC in [1] of 400 µg/mL. In [9], the selectivity ratio came out at 308.
